Values belong to the molecule of their own block, whether it stands above or below them. The source made the active and inactive calls. The calls are words filed in the database; no cut-off is given here.
Experiments:
[1] = system: HeLa; assay: Cellular uptake in human HeLa cells assessed as localization to cytoplasm at 8 uM after 4 hrs by confocal laser microscopy; type: ADME, cell-based
In short: (§1)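 HeLa cells seeded (2 × 10^5) on coverslips, treated 24 h later with squaraine for 3 h (figure legend states 4 h), then irradiated with a metal halogen white lamp at 15 J/cm2. Cells were fixed with PFA, permeabilized with Triton X-100 (0.1% in PBS) and nuclei stained with Hoechst. Localization was imaged by confocal laser microscopy.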

[2] = system: HeLa; assay: Cellular uptake in human HeLa cells assessed as localization to nucleus at 8 uM after 4 hrs by confocal laser microscopy; type: ADME, cell-based; in short: as §1
[3] = system: HeLa; assay: Photocytotoxicity against human HeLa cells assessed as cell growth arrest at 9.6 uM for 3 hrs followed by 15 J/mc2 irradiation measured 72 hrs after irradiation by resazurin proliferation assay; type: functional, cell-based
In short: (§2)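 HeLa cells were given squaraine, irradiated with light (15 J/cm2), and followed for up to 72 h after light treatment for proliferation. Controls were cells treated only with light.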

[4] = system: HeLa; assay: Photocytotoxicity against human HeLa cells assessed as induction of lipid peroxidation-mediated malondialdehyde production at 9.6 uM for 3 hrs followed by 15 J/mc2 irradiation by TBARS assay relative to untreated control; type: functional
[5] = system: MCF7; assay: Photocytotoxicity against human MCF7 cells assessed as induction of lipid peroxidation-mediated malondialdehyde production at 1.8 uM for 3 hrs followed by 15 J/mc2 irradiation by TBARS assay relative to untreated control; type: functional, cell-based
[6] = system: MCF7; assay: Photocytotoxicity against human MCF7 cells assessed as induction of lipid peroxidation-mediated malondialdehyde production at 9.6 uM for 3 hrs followed by 15 J/mc2 irradiation by TBARS assay relative to untreated control; type: functional, cell-based
[7] = system: HeLa; assay: Photocytotoxicity against human HeLa cells assessed as apoptotic cells at 9.6 uM for 3 hrs followed by 15 J/mc2 irradiation by annexin V/propidium iodide staining-based FACS flow cytometry (Rvb=1.3%); type: functional
[8] = system: HeLa; assay: Photocytotoxicity against human HeLa cells assessed as necrotic cells at 9.6 uM for 3 hrs followed by 15 J/mc2 irradiation by annexin V/propidium iodide staining-based FACS flow cytometry (Rvb=1.0%); type: functional
[9] = system: HeLa; assay: Photocytotoxicity against human HeLa cells assessed as necrotic cells at 9.6 uM for 3 hrs followed by 15 J/mc2 measured 72 hrs irradiation by propidium iodide staining; type: functional, cell-based
In short: (§3)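 HeLa cells (2.5 × 10^5, six-well) were treated with squaraine the next day and photoactivated. The medium was then replaced with fresh medium containing Hoechst and PI (both 2 μg/mL). Living cells were time-lapse imaged at 37 °C, 5% CO2 over 72 h, with necrotic (PI-red, swollen) and apoptotic (shrinkage, blebbing, apoptotic bodies) morphology scored. Controls had no squaraine.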

[10] = system: HeLa; assay: Induction of apoptosis in human HeLa cells assessed as apoptotic bodies at 9.6 uM for 3 hrs followed by 15 J/mc2 measured 72 hrs irradiation by propidium iodide staining; type: functional, cell-based; in short: as §3
[11] = system: HeLa; assay: Induction of apoptosis in human HeLa cells assessed as caspase 3/7 activation at 9.6 uM for 3 hrs followed by 15 J/mc2; type: functional, cell-based
In short: (§4)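 HeLa cells (5000/well) were incubated 3 h with squaraine and irradiated at 15 J/cm2. Caspase-3/7 activity was measured 2.5, 16 and 22 h after light using a homogeneous fluorogenic reagent (substrate 1:100 in buffer, 1:1 with sample), with ex 485/em 530 nm. Values are means ± SDs of at least two independent experiments.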

[12] = system: HeLa; assay: Photocytotoxicity against human HeLa cells treated for 3 hrs followed by 15 J/mc2 irradiation measured 24 hrs after irradiation by resazurin proliferation assay; type: functional
In short: (§5)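 Cells were seeded to reach plateau growth: HeLa and B78-H1 at 5000, HepG2 and MCF-7 at 7000 cells/well. They were incubated 3 h with increasing squaraine concentrations (DMSO stock, final DMSO <0.2%, DMSO-matched control), then irradiated 30 min with a metal halogen lamp (15 J/cm2). Resazurin proliferation was read 24 h later as % of untreated fluorescence. IC50 was estimated from dose-response plots; means ± SDs of three independent experiments.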

[13] = system: HepG2; assay: Photocytotoxicity against human HepG2 cells treated for 3 hrs followed by 15 J/mc2 irradiation measured 24 hrs after irradiation by resazurin proliferation assay; type: functional; in short: as §5
[14] = system: HeLa; assay: Cellular uptake in human HeLa cells assessed as localization to cytoplasm at 1 uM after 4 hrs by confocal laser microscopy; type: ADME, cell-based; in short: as §1
[15] = system: HeLa; assay: Cellular uptake in human HeLa cells assessed as localization to nucleus at 1 uM after 4 hrs by confocal laser microscopy; type: ADME, cell-based; in short: as §1
[16] = system: HeLa; assay: Cytotoxicity against human HeLa cells under dark condition after 24 hrs by resazurin proliferation assay; type: cell-based
In short: (§6)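 Cells were seeded to reach plateau growth: HeLa and B78-H1 at 5000, HepG2 and MCF-7 at 7000 cells/well. They were exposed to increasing squaraine concentrations in the dark, with compound from DMSO diluted in medium (final DMSO <0.2%). Viability was measured by resazurin fluorescence as RFU treated/RFU untreated × 100. Values are means ± SDs of three independent experiments.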

[17] = system: HepG2; assay: Cytotoxicity against human HepG2 cells under dark condition after 24 hrs by resazurin proliferation assay; type: cell-based; settings: hepg2, 24 h; in short: as §6
[18] = Cytotoxicity against mouse B78H1 cells under dark condition after 24 hrs by resazurin proliferation assay; type: cell-based; settings: b78h1, 24 h; in short: as §6
[19] = system: MCF7; assay: Cytotoxicity against human MCF7 cells under dark condition after 24 hrs by resazurin proliferation assay; type: cell-based; settings: mcf7, 24 h; in short: as §6
[20] = system: HeLa; assay: Cytotoxicity against human HeLa cells under dark condition at 5 uM after 24 hrs by resazurin proliferation assay; type: cell-based; in short: as §6
[21] = system: HepG2; assay: Cytotoxicity against human HepG2 cells under dark condition at 5 uM after 24 hrs by resazurin proliferation assay; type: cell-based; settings: hepg2, 24 h; in short: as §6
[22] = Cytotoxicity against mouse B78H1 cells under dark condition at 5 uM after 24 hrs by resazurin proliferation assay; type: cell-based; settings: b78h1, 24 h; in short: as §6
[23] = system: MCF7; assay: Cytotoxicity against human MCF7 cells under dark condition at 5 uM after 24 hrs by resazurin proliferation assay; type: cell-based; settings: mcf7, 24 h; in short: as §6
[24] = system: HUVEC; assay: Cytotoxicity against HUVEC cells under dark condition after 24 hrs by resazurin proliferation assay; type: cell-based; settings: human
[25] = system: Mus musculus; assay: Toxicity in C57BL/6 mouse bearing mouse B78H1 cells assessed as mortality at 3 umol/kg, iv measured after 1 week; type: organism-based; settings: in vivo, 168 h
In short: (§7)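 Squaraine given to mice at 3 μmol/kg (the dose used for PDT experiments), formulated in small unilamellar dioleoylphosphatidylcholine liposomes and injected.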

[26] = system: Mus musculus; assay: Toxicity in C57BL/6 mouse bearing mouse B78H1 cells assessed as behavioral changes at 3 umol/kg, iv measured for 1 week; type: organism-based; settings: in vivo, 168 h; in short: as §7
[27] = Photocytotoxicity against mouse B78H1 cells treated for 3 hrs followed by 15 J/mc2 irradiation measured 24 hrs after irradiation by resazurin proliferation assay; type: functional; in short: as §5
[28] = system: MCF7; assay: Photocytotoxicity against human MCF7 cells treated for 3 hrs followed by 15 J/mc2 irradiation measured 24 hrs after irradiation by resazurin proliferation assay; type: functional; in short: as §5
[29] = system: HeLa; assay: Photocytotoxicity against human HeLa cells assessed as cell growth arrest at 1.5 uM for 3 hrs followed by 15 J/mc2 irradiation measured 72 hrs after irradiation by resazurin proliferation assay; type: functional, cell-based; in short: as §2
[30] = system: HeLa; assay: Photocytotoxicity against human HeLa cells assessed as induction of lipid peroxidation-mediated malondialdehyde production at 1.8 uM for 3 hrs followed by 15 J/mc2 irradiation by TBARS assay relative to untreated control; type: functional
[31] = system: HeLa; assay: Photocytotoxicity against human HeLa cells assessed as apoptotic cells at 1.5 uM for 3 hrs followed by 15 J/mc2 irradiation by annexin V/propidium iodide staining-based FACS flow cytometry (Rvb=1.3%); type: functional
[32] = system: HeLa; assay: Photocytotoxicity against human HeLa cells assessed as necrotic cells at 1.5 uM for 3 hrs followed by 15 J/mc2 irradiation by annexin V/propidium iodide staining-based FACS flow cytometry (Rvb=1.0%); type: functional
[33] = system: HeLa; assay: Photocytotoxicity against human HeLa cells assessed as necrotic cells at 1.5 uM for 3 hrs followed by 15 J/mc2 measured 72 hrs irradiation by propidium iodide staining; type: functional, cell-based; in short: as §3
[34] = system: HeLa; assay: Induction of apoptosis in human HeLa cells assessed as apoptotic bodies at 1.5 uM for 3 hrs followed by 15 J/mc2 measured 72 hrs irradiation by propidium iodide staining; type: functional, cell-based; in short: as §3
[35] = system: HeLa; assay: Induction of apoptosis in human HeLa cells assessed as caspase 3/7 activation at 1.5 uM for 3 hrs followed by 15 J/mc2; type: functional, cell-based; in short: as §4

Drug uptake [1]: Active | Drug uptake [2]: Not Active
Compound: CCCCCC[n+]1c(/C=C2\C(=O)C(c3ccc(-c4ccc(-c5ccc(C6=C([O-])/C(=C\c7sc8ccccc8[n+]7CCCCCC)C6=O)s5)s4)s3)=C2[O-])sc2ccccc21
Activity [3]: Active | fold change (FC) [4]: 4 | Activity [5]: Active | Activity [6]: Active | Activity [7]: 8.8% | Activity [8]: 25.9% | Activity [9]: Active | Activity [10]: Active | Activity [11]: Active

Compound: CCCCCCN1/C(=C/C2=C([O-])C(=C\c3sc4ccccc4[n+]3CCCCCC)/C2=O)Sc2ccccc21
Activity [12]: 80% | Activity [13]: 80% | Drug uptake [14]: Active | Drug uptake [15]: Not Active | Activity [16]: Non-toxic | Activity [17]: Non-toxic | Activity [18]: Non-toxic | Activity [19]: Non-toxic | Activity [20]: Toxic | Activity [21]: Toxic | Activity [22]: Toxic | Activity [23]: Toxic | Activity [24]: Non-toxic | Activity [25]: Non-toxic | Activity [26]: Non-toxic | Activity [27]: 80% | Activity [28]: 80% | Activity [29]: Active | fold change (FC) [30]: 4 | Activity [5]: Active | Activity [6]: Active | Activity [31]: 3.9% | Activity [32]: 9.5% | Activity [33]: Active | Activity [34]: Active | Activity [35]: Active

Reference: ChEMBL document CHEMBL1154927, “Photooxidation and Phototoxicity of pi-extended squaraines” (J Med Chem, 2010)
